Measured values as given in ChEMBL document CHEMBL1125722 (J Med Chem, 1991).
The source made the active and inactive calls. The rule behind the calls is not given here.

Tests used:
[1] = tested on: Rattus norvegicus; experiment: Antagonist and antinociceptive profile was evaluated in a paraphenylquinone assay after subcutaneous injection.; type: functional
[2] = tested on: Rattus norvegicus; experiment: Effective dose for apomorphine induced circling behavior was determined in rats after subcutaneous administration of the compound.; type: functional
[3] = species: Rattus norvegicus; experiment: Tail-flick assay was performed to determine antinociceptive profile of the compound.; type: functional; design: unit not given here
[4] = target: T1, Mu-type opioid receptor (Rattus norvegicus, UniProt P33535); experiment: Opioid activity in terms of inhibition of [3H]dihydromorphine binding to opioid receptor mu in rat brain membrane.; type: cell membranes
T1 sequence (P33535 whole entry): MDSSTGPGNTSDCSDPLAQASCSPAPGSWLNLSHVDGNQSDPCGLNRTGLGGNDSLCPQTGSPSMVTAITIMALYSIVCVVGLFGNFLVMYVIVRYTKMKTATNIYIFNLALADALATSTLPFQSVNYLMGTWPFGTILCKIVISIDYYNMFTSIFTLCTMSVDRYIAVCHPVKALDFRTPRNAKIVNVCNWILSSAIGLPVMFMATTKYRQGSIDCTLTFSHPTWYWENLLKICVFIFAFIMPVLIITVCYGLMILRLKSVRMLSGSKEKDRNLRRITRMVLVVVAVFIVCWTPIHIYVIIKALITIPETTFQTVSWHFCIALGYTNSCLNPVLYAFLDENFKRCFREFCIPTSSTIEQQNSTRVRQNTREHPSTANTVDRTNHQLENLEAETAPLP
Procedure, shortened: (§1)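 Whole-brain membranes, cerebellum removed, from male Sprague-Dawley rats (1 mg protein/mL) in 50 mM Tris-HCl pH 7.4 were preincubated 60 min at 25 °C. [3H]dihydromorphine was added to a […], with varying drug concentrations, for 60 min at 25 °C. Nonspecific binding was defined by 10⁻⁵ M naloxone, with GF/B filtration and scintillation counting.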

[5] = species: Rattus norvegicus; experiment: Agonist/antagonist and antinociceptive profile was assessed in a hotplate assay.; type: functional
[6] = target: T2, D(2) dopamine receptor (Rattus norvegicus, UniProt P61169); experiment: Neuroleptic activity in terms of [3H]spiroperidol binding to dopamine receptor D2 in rat striatal membrane.; type: cell membranes
T2 sequence (P61169 whole entry): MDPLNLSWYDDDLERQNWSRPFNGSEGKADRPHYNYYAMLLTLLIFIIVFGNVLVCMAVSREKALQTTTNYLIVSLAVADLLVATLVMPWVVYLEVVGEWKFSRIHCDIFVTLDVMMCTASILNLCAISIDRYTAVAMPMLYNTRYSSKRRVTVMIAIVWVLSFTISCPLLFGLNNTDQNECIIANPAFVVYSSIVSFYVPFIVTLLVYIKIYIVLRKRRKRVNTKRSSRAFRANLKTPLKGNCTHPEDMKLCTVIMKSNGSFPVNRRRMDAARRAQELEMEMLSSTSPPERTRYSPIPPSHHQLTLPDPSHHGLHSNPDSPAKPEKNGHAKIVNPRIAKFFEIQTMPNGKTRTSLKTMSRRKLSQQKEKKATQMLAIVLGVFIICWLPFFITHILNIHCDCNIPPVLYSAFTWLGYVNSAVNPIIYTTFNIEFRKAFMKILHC
Procedure, shortened: (§2)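 Striatal membranes from male Sprague-Dawley rats (1.4 mg protein/mL) were used in 50 mM Tris-HCl pH 7.1 with 0.1% ascorbate, 10 μM pargyline, 120 mM NaCl, 5 mM KCl and 1 mM each of CaCl2 and MgCl2. Incubation was with […], 20 min at 37 °C. Nonspecific binding was defined by 10⁻⁶ M haloperidol, with filtration and scintillation counting.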

[7] = tested on: Monkey; experiment: Antagonist action in tail-flick antagonism vs morphine, in rhesus monkeys. Compound was injected subcutaneously; Not active; type: functional, organism-based; conditions: Cercopithecidae
[8] = target: T2, D(2) dopamine receptor; experiment: Neuroleptic activity in terms of [3H]spiroperidol binding to Dopamine receptor D2 in rat striatal membrane.; type: cell membranes; procedure, shortened: as §2
[9] = tested on: Rattus norvegicus; experiment: Effective dose for apomorphine induced circling behavior was determined in rats after subcutaneous administration of the compound; type: functional; conditions: sc
[10] = tested on: Monkey; experiment: Antagonist action in tail-flick antagonism vs morphine, in rhesus monkeys, compound was injected subcutaneously; Not Active; type: functional, organism-based; conditions: Cercopithecidae
[11] = species: Rattus norvegicus; experiment: Agonist/antagonist and antinociceptive profile was assessed in a hotplate assay
[12] = tested on: Rattus norvegicus; experiment: Antagonist and antinociceptive profile was evaluated in a paraphenylquinone assay after subcutaneous injection; conditions: sc
[13] = target: T1, Mu-type opioid receptor; experiment: Opioid activity in terms of inhibition of [3H]dihydromorphine binding to Opioid receptor mu 1 in rat brain membrane.; type: cell membranes; procedure, shortened: as §1
[14] = tested on: Monkey; experiment: Antagonist action in tail-flick antagonism vs morphine, in rhesus monkeys. Compound was injected subcutaneously.; type: functional; conditions: Cercopithecidae, in Macaca mulatta, sc
[15] = Rattus norvegicus, sc, read-out: ED50
[16] = Rattus norvegicus, read-out: ED50

SMILES	ED50 [2] [µM/kg]	Activity [3]	ED50 [1, 15] [µmol/kg]	ED50 [5, 16] [µmol/kg]	IC50 [8] [nM]	also measured
CCC(=O)O[C@@]1(c2ccccc2)CCN(CCCC(=O)c2ccc(F)cc2)CC1C (single isomer, unassigned; (+))	1.6	0.8				ED50 [1]: 0.2 µM/kg; IC50 [4]: 6.1 nM; ED50 [5]: 0.9 µM/kg; IC50 [6]: 43.3 nM
CCC(=O)O[C@]1(c2ccccc2)CCN(CCCC(=O)c2ccc(F)cc2)C[C@H]1C		>60.8	2.9	> 72.9	147	ED50 [2, 15]: > 12 µmol/kg; ED50 [7]: inactive
O=C(CCCN1CCC(O)(c2ccc(Cl)cc2)CC1)c1ccc(F)cc1 [HALOPERIDOL]						ED50 [9]: 0.1 µmol/kg
CN1CC[C@]23c4c5ccc(O)c4O[C@H]2[C@@H](O)C=C[C@H]3[C@H]1C5 [MORPHINE]		10.6				ED50 [10]: inactive; ED50 [11]: 2.9 µmol/kg; ED50 [12]: 0.4 µmol/kg
CCC(=O)O[C@@]1(c2ccccc2)CCN(CCCC(=O)c2ccc(F)cc2)CC1C (mixture of isomers)	3.9	1.7	0.2	1.6	53.8	IC50 [13]: 9.5 nM; ED50 [14]: > 60.8 µmol/kg
